Values after ≈ are worked out from the molar mass of the structure shown.

The subject of the first series is Staphylococcus aureus. Description: Antibacterial activity against methicillin-resistant Staphylococcus aureus isolate 11 incubated overnight by agar dilution method. The series is classed as functional.
Details: not given
Put shortly: (§1)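 MIC by agar dilution. Strains were grown overnight in LB broth and diluted, then about 10^4 CFU (2 μL spots) were spotted onto LB agar plates containing test compound at 0.5 to 8 μg mL−1 agar. Plates were incubated overnight at 37 °C and inspected for growth. Clinical MSSA and MRSA isolates came from local hospitals.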
(In agar dilution the substance is mixed into plates at graded concentrations.)
The molecule `C=C1C[C@@]23CCC1C[C@@H]2[C@](C)(CCC(=O)Nc1c(O)ccc(C(=O)O)c1O)C(=O)C[C@@H]3SC(C)=O` (single isomer, unassigned) registered an MIC of 4 µg/mL (≈ 7.97 µM).

`C=C1C[C@@]23CCC1C[C@@H]2[C@](C)(CCC(=O)Nc1c(O)ccc(C(=O)O)c1O)C(=O)C[C@@H]3Sc1ccc(C)cc1` (single isomer, unassigned): the minimum inhibitory concentration (MIC) came to 2 µg/mL (≈ 3.64 µM).

In the case of `C=C1C[C@@]23CCC1C[C@@H]2[C@](C)(CCC(=O)Nc1c(O)ccc(C(=O)O)c1O)C(=O)C[C@@H]3SC(=O)c1ccccc1` (single isomer, unassigned), the lowest concentration to inhibit growth (MIC) was 2 µg/mL (≈ 3.55 µM).

The next series deals with Staphylococcus aureus. Description: Antibacterial activity against methicillin-resistant Staphylococcus aureus isolate 10 incubated overnight by agar dilution method. The series is classed as functional.
Details: not given
Summed up: as §1
The molecule `C=C1C[C@@]23CCC1C[C@@H]2[C@](C)(CCC(=O)Nc1c(O)ccc(C(=O)O)c1O)C(=O)C[C@@H]3SC(C)=O` (single isomer, unassigned) gave an MIC of 2 µg/mL (≈ 3.99 µM).

On to `C=C1C[C@@]23CCC1C[C@@H]2[C@](C)(CCC(=O)Nc1c(O)ccc(C(=O)O)c1O)C(=O)C[C@@H]3Sc1ccc(C)cc1` (single isomer, unassigned), for which the MIC came out at 1 µg/mL (≈ 1.82 µM). Against the preceding molecule, the MIC is about 2-fold lower.

Turning to `C=C1C[C@@]23CCC1C[C@@H]2[C@](C)(CCC(=O)Nc1c(O)ccc(C(=O)O)c1O)C(=O)C[C@@H]3SC(=O)c1ccccc1` (single isomer, unassigned), the minimal inhibitory concentration (MIC) was 1 µg/mL (≈ 1.77 µM).

The test system of the next series is Staphylococcus aureus. Description: Antibacterial activity against methicillin-resistant Staphylococcus aureus isolate 5 incubated overnight by agar dilution method. The series is classed as functional.
Details: not given
Put shortly: as §1
`C=C1C[C@@]23CCC1C[C@@H]2[C@](C)(CCC(=O)Nc1c(O)ccc(C(=O)O)c1O)C(=O)C[C@@H]3SC(C)=O` (single isomer, unassigned): 2 µg/mL (≈ 3.99 µM) was the least that counted as inhibitory (MIC).

In turn, `C=C1C[C@@]23CCC1C[C@@H]2[C@](C)(CCC(=O)Nc1c(O)ccc(C(=O)O)c1O)C(=O)C[C@@H]3Sc1ccc(C)cc1` (single isomer, unassigned) displayed a minimum inhibitory concentration (MIC) of 2 µg/mL (≈ 3.64 µM).

`C=C1C[C@@]23CCC1C[C@@H]2[C@](C)(CCC(=O)Nc1c(O)ccc(C(=O)O)c1O)C(=O)C[C@@H]3SC(=O)c1ccccc1` (single isomer, unassigned): inhibition of growth (MIC) required 2 µg/mL (≈ 3.55 µM).

Another series has as its system Staphylococcus aureus. Description: Antibacterial activity against methicillin-resistant Staphylococcus aureus isolate 9 incubated overnight by agar dilution method. The series is classed as functional.
Details: not given
Summed up: as §1
Regarding `C=C1C[C@@]23CCC1C[C@@H]2[C@](C)(CCC(=O)Nc1c(O)ccc(C(=O)O)c1O)C(=O)C[C@@H]3SC(C)=O` (single isomer, unassigned), inhibition of growth (MIC) required 2 µg/mL (≈ 3.99 µM).

The molecule `C=C1C[C@@]23CCC1C[C@@H]2[C@](C)(CCC(=O)Nc1c(O)ccc(C(=O)O)c1O)C(=O)C[C@@H]3Sc1ccc(C)cc1` (single isomer, unassigned) returned an MIC of 1 µg/mL (≈ 1.82 µM).

Consider `C=C1C[C@@]23CCC1C[C@@H]2[C@](C)(CCC(=O)Nc1c(O)ccc(C(=O)O)c1O)C(=O)C[C@@H]3SC(=O)c1ccccc1` (single isomer, unassigned), for which the MIC is 2 µg/mL (≈ 3.55 µM).

System in another series: not listed separately
Description: Stability of the compound in PBS at pH 5.8 at 0.1 mg/ml after 16 hrs by HPLC analysis. The series is classed as physicochemical. The note with it: buffer, pH 5.8, 16 h. Summed up: (§2)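 Compound at 0.1 mg mL−1 dissolved in 1 mM PBS at the stated pH. Held at 37 °C for 16 h. Remaining compound and retro-Michael reversion products analysed by HPLC.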
Consider `C=C1C[C@@]23CCC1C[C@@H]2[C@](C)(CCC(=O)Nc1c(O)ccc(C(=O)O)c1O)C(=O)C[C@@H]3SC(C)=O` (single isomer, unassigned), for which the Stability result is “Stable”.

For a further series, the system named is Staphylococcus aureus. Description: Antibacterial activity against methicillin-sensitive Staphylococcus aureus isolate 2 incubated overnight by agar dilution method.
Details: not given
The series is classed as functional. Put shortly: as §1
In the case of `C=C1C[C@@]23CCC1C[C@@H]2[C@](C)(CCC(=O)Nc1c(O)ccc(C(=O)O)c1O)C(=O)C[C@@H]3SC(C)=O` (single isomer, unassigned), the MIC is 1 µg/mL (≈ 1.99 µM).

As for `C=C1C[C@@]23CCC1C[C@@H]2[C@](C)(CCC(=O)Nc1c(O)ccc(C(=O)O)c1O)C(=O)C[C@@H]3Sc1ccc(C)cc1` (single isomer, unassigned), the lowest concentration to inhibit growth (MIC) was 0.5 µg/mL (≈ 0.91 µM).

As to `C=C1C[C@@]23CCC1C[C@@H]2[C@](C)(CCC(=O)Nc1c(O)ccc(C(=O)O)c1O)C(=O)C[C@@H]3SC(=O)c1ccccc1` (single isomer, unassigned), it took 1 µg/mL (≈ 1.77 µM) to inhibit growth (MIC).

The next series relates to Staphylococcus aureus. Description: Antibacterial activity against methicillin-sensitive Staphylococcus aureus isolate 3 incubated overnight by agar dilution method. The series is classed as functional.
Details: not given
Summed up: as §1
The molecule `C=C1C[C@@]23CCC1C[C@@H]2[C@](C)(CCC(=O)Nc1c(O)ccc(C(=O)O)c1O)C(=O)C[C@@H]3SC(C)=O` (single isomer, unassigned) gave an MIC of 1 µg/mL (≈ 1.99 µM).

For `C=C1C[C@@]23CCC1C[C@@H]2[C@](C)(CCC(=O)Nc1c(O)ccc(C(=O)O)c1O)C(=O)C[C@@H]3Sc1ccc(C)cc1` (single isomer, unassigned), inhibition of growth (MIC) required 0.5 µg/mL (≈ 0.91 µM).

For the molecule `C=C1C[C@@]23CCC1C[C@@H]2[C@](C)(CCC(=O)Nc1c(O)ccc(C(=O)O)c1O)C(=O)C[C@@H]3SC(=O)c1ccccc1` (single isomer, unassigned), the MIC worked out at 1 µg/mL (≈ 1.77 µM).

In another series the test system is Staphylococcus aureus. Nature of the series: Antibacterial activity against Staphylococcus aureus ATCC 29213 incubated overnight by agar dilution method.
Details: not given
The series is classed as functional. Summed up: as §1
For the molecule `C=C1C[C@@]23CCC1C[C@@H]2[C@](C)(CCC(=O)Nc1c(O)ccc(C(=O)O)c1O)C(=O)C[C@@H]3SC(C)=O` (single isomer, unassigned), it took 4 µg/mL (≈ 7.97 µM) to inhibit growth (MIC).

In turn, `C=C1C[C@@]23CCC1C[C@@H]2[C@](C)(CCC(=O)Nc1c(O)ccc(C(=O)O)c1O)C(=O)C[C@@H]3Sc1ccc(C)cc1` (single isomer, unassigned) gave an MIC of 2 µg/mL (≈ 3.64 µM).

`C=C1C[C@@]23CCC1C[C@@H]2[C@](C)(CCC(=O)Nc1c(O)ccc(C(=O)O)c1O)C(=O)C[C@@H]3SC(=O)c1ccccc1` (single isomer, unassigned) showed a minimum inhibitory concentration (MIC) of 4 µg/mL (≈ 7.1 µM).

A further series has as its system Staphylococcus aureus. Nature of the series: Antibacterial activity against methicillin-sensitive Staphylococcus aureus isolate 4 incubated overnight by agar dilution method. The series is classed as functional.
Details: not given
Summed up: as §1
Regarding `C=C1C[C@@]23CCC1C[C@@H]2[C@](C)(CCC(=O)Nc1c(O)ccc(C(=O)O)c1O)C(=O)C[C@@H]3SC(C)=O` (single isomer, unassigned), 1 µg/mL (≈ 1.99 µM) was the least that counted as inhibitory (MIC).

Regarding `C=C1C[C@@]23CCC1C[C@@H]2[C@](C)(CCC(=O)Nc1c(O)ccc(C(=O)O)c1O)C(=O)C[C@@H]3Sc1ccc(C)cc1` (single isomer, unassigned), the lowest concentration to inhibit growth (MIC) was 0.5 µg/mL (≈ 0.91 µM).

On to `C=C1C[C@@]23CCC1C[C@@H]2[C@](C)(CCC(=O)Nc1c(O)ccc(C(=O)O)c1O)C(=O)C[C@@H]3SC(=O)c1ccccc1` (single isomer, unassigned), for which it took 1 µg/mL (≈ 1.77 µM) to inhibit growth (MIC). Against the preceding molecule, the MIC is about 2-fold higher.

In the next series the test system is Staphylococcus aureus. Description: Antibacterial activity against methicillin-resistant Staphylococcus aureus isolate 7 incubated overnight by agar dilution method. The series is classed as functional.
Details: not given
Summed up: as §1
`C=C1C[C@@]23CCC1C[C@@H]2[C@](C)(CCC(=O)Nc1c(O)ccc(C(=O)O)c1O)C(=O)C[C@@H]3SC(C)=O` (single isomer, unassigned): the MIC worked out at 2 µg/mL (≈ 3.99 µM).

On to `C=C1C[C@@]23CCC1C[C@@H]2[C@](C)(CCC(=O)Nc1c(O)ccc(C(=O)O)c1O)C(=O)C[C@@H]3Sc1ccc(C)cc1` (single isomer, unassigned), for which the lowest concentration to inhibit growth (MIC) was 2 µg/mL (≈ 3.64 µM).

Consider `C=C1C[C@@]23CCC1C[C@@H]2[C@](C)(CCC(=O)Nc1c(O)ccc(C(=O)O)c1O)C(=O)C[C@@H]3SC(=O)c1ccccc1` (single isomer, unassigned), for which the MIC stood at 4 µg/mL (≈ 7.1 µM). Compared with the last molecule, the MIC is about 2-fold higher.

A further series deals with Staphylococcus aureus. Description: Antibacterial activity against methicillin-sensitive Staphylococcus aureus isolate 1 incubated overnight by agar dilution method. The series is classed as functional.
Details: not given
Summed up:
as §1
Take `C=C1C[C@@]23CCC1C[C@@H]2[C@](C)(CCC(=O)Nc1c(O)ccc(C(=O)O)c1O)C(=O)C[C@@H]3SC(C)=O` (single isomer, unassigned): the minimal inhibitory concentration (MIC) was 1 µg/mL (≈ 1.99 µM).

`C=C1C[C@@]23CCC1C[C@@H]2[C@](C)(CCC(=O)Nc1c(O)ccc(C(=O)O)c1O)C(=O)C[C@@H]3Sc1ccc(C)cc1` (single isomer, unassigned) displayed an MIC of 1 µg/mL (≈ 1.82 µM).

Molecule `C=C1C[C@@]23CCC1C[C@@H]2[C@](C)(CCC(=O)Nc1c(O)ccc(C(=O)O)c1O)C(=O)C[C@@H]3SC(=O)c1ccccc1` (single isomer, unassigned) yielded an MIC of 1 µg/mL (≈ 1.77 µM).

For another series, the system named is Staphylococcus aureus. Description: Antibacterial activity against methicillin-resistant Staphylococcus aureus isolate 8 incubated overnight by agar dilution method. The series is classed as functional.
Details: not given
Put shortly: as §1
In the case of `C=C1C[C@@]23CCC1C[C@@H]2[C@](C)(CCC(=O)Nc1c(O)ccc(C(=O)O)c1O)C(=O)C[C@@H]3SC(C)=O` (single isomer, unassigned), inhibition of growth (MIC) required 2 µg/mL (≈ 3.99 µM).

Regarding `C=C1C[C@@]23CCC1C[C@@H]2[C@](C)(CCC(=O)Nc1c(O)ccc(C(=O)O)c1O)C(=O)C[C@@H]3Sc1ccc(C)cc1` (single isomer, unassigned), the minimal inhibitory concentration (MIC) came to 1 µg/mL (≈ 1.82 µM). Against the preceding molecule, the MIC is about 2-fold lower.

The molecule `C=C1C[C@@]23CCC1C[C@@H]2[C@](C)(CCC(=O)Nc1c(O)ccc(C(=O)O)c1O)C(=O)C[C@@H]3SC(=O)c1ccccc1` (single isomer, unassigned) displayed an MIC of 2 µg/mL (≈ 3.55 µM).

The test system of a further series is Staphylococcus aureus. Description: Antibacterial activity against methicillin-resistant Staphylococcus aureus isolate 6 incubated overnight by agar dilution method.
Details: not given
The series is classed as functional. Put shortly:
as §1
As to `C=C1C[C@@]23CCC1C[C@@H]2[C@](C)(CCC(=O)Nc1c(O)ccc(C(=O)O)c1O)C(=O)C[C@@H]3SC(C)=O` (single isomer, unassigned), the minimum inhibitory concentration (MIC) stood at 2 µg/mL (≈ 3.99 µM).

For `C=C1C[C@@]23CCC1C[C@@H]2[C@](C)(CCC(=O)Nc1c(O)ccc(C(=O)O)c1O)C(=O)C[C@@H]3Sc1ccc(C)cc1` (single isomer, unassigned), 1 µg/mL (≈ 1.82 µM) was the least that counted as inhibitory (MIC).

Consider `C=C1C[C@@]23CCC1C[C@@H]2[C@](C)(CCC(=O)Nc1c(O)ccc(C(=O)O)c1O)C(=O)C[C@@H]3SC(=O)c1ccccc1` (single isomer, unassigned), for which the minimal inhibitory concentration (MIC) is 2 µg/mL (≈ 3.55 µM).

System in a further series: not listed separately
Nature of the series: Stability of the compound in PBS at pH 7.1 at 0.1 mg/ml after 16 hrs by HPLC analysis. The note with it: buffer, pH 7.1, 16 h. The series is classed as physicochemical. Put shortly: as §2
Regarding `C=C1C[C@@]23CCC1C[C@@H]2[C@](C)(CCC(=O)Nc1c(O)ccc(C(=O)O)c1O)C(=O)C[C@@H]3SC(C)=O` (single isomer, unassigned), the Stability result is listed as “Stable”.

As a reminder, the MIC is the lowest concentration that inhibits growth of the organism. A high value points to a less susceptible organism.

Source of the values: ChEMBL document CHEMBL4138284, “Biomimetic Stereoselective Sulfa-Michael Addition Leads to Platensimycin and Platencin Sulfur Analogues against Methicillin-Resistant Staphylococcus aureus” (J Nat Prod, 2018).
